In assay [1] the target is T1, Tyrosine-protein kinase BTK (Homo sapiens, UniProt Q06187). In words: Inhibition of BTK (unknown origin) by ADP-gloassay. Background: ADP-Glo first removes unused ATP, then detects ADP through luciferase.
Assay [2] has as its target T2, Phosphatidylinositol 4,5-bisphosphate 3-kinase catalytic subunit delta isoform (Homo sapiens) (UniProt O00329).
T2 sequence (whole entry): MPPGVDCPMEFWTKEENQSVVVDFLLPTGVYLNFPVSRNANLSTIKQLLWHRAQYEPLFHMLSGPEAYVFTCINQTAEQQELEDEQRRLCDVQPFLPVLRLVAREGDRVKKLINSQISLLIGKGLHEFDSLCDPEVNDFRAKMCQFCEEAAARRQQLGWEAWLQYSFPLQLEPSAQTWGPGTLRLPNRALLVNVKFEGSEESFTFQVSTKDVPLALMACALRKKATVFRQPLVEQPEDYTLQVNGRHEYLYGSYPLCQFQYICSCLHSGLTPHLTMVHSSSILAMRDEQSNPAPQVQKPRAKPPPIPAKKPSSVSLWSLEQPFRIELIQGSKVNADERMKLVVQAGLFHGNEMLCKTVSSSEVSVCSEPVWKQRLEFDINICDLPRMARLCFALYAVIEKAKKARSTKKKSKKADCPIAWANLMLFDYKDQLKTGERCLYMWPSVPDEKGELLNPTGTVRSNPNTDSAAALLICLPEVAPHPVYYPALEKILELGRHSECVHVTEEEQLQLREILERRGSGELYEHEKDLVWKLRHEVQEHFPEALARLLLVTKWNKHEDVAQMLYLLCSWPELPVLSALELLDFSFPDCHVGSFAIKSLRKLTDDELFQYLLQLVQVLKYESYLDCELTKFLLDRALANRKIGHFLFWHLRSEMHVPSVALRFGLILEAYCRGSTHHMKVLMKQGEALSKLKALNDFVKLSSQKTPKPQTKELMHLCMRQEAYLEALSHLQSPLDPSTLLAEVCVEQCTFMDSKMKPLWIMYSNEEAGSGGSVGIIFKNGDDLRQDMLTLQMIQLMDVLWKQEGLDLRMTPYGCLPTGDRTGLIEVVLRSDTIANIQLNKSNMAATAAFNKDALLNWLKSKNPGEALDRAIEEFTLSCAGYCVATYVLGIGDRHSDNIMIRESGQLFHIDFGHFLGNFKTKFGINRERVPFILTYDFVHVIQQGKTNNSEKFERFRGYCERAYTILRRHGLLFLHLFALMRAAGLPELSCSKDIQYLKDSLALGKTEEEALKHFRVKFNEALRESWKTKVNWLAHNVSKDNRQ
Nature of the assay: Inhibition of PI3Kdelta (unknown origin) at 200 nM by ADP-gloassay relative to control. The essentials: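 PI3Kδ was tested with the PI3K-Glo Class I Profiling Kit and a luminescence read-out, following the manufacturer's protocol. Each compound was tested at a single concentration of 200 nM and expressed as percent inhibition versus control.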

Assay [3] has as its target T3, Phosphatidylinositol 4,5-bisphosphate 3-kinase catalytic subunit delta isoform (Homo sapiens, UniProt O00329).
T3 sequence (O00329 whole entry): T2 sequence (whole entry)
In words: Inhibition of PI3Kdelta (unknown origin) by ADP-gloassay. In a few lines:
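PI3K isoform activity was measured with the PI3K-Glo Class I Profiling Kit, a luminescent ADP-Glo-type read-out, following the manufacturer's protocol.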

Assay [4] has as its system Raji. In words: Antiproliferative activity against human Raji cells after 48 hrs by CCK8 assay. The format is functional, cell-based. The essentials:
(§1)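 Raji and Ramos cells grown in RPMI1640 or IMDM with 10% FBS, 37 °C, 5% CO2. Seeded at 3000-5000 cells/well and left 12-24 h before dosing. Several compound concentrations given for 48 h. CCK-8 then added for 4 h and OD read at 450 nm. IC50 is the concentration giving 50% cell death versus control, calculated from inhibition ratios.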
(Tetrazolium dyes change colour on reduction, which living cells bring about.)

For assay [5], the system named is Ramos. Nature of the assay: Antiproliferative activity against human Ramos cells after 48 hrs by CCK8 assay. Type of assay: functional, cell-based. The essentials: as §1
For assay [6], the target named is Phosphatidylinositol 4,5-bisphosphate 3-kinase catalytic subunit alpha isoform (Homo sapiens, UniProt P42336). Nature of the assay: Inhibition of PI3Kalpha (unknown origin) by ADP-gloassay. The essentials:
(§2)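 PI3K isoform activity was measured with the PI3K-Glo Class I Profiling Kit, a luminescent ADP-Glo-type read-out, following the manufacturer's protocol. Compounds were tested over 1 nM–5 μM to give IC50 values.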

The target of assay [7] is Phosphatidylinositol 4,5-bisphosphate 3-kinase catalytic subunit beta isoform (Homo sapiens, UniProt P42338). In words: Inhibition of PI3Kbeta (unknown origin) by ADP-gloassay. In a few lines:
as §2

For assay [8], the target named is Phosphatidylinositol 4,5-bisphosphate 3-kinase catalytic subunit gamma isoform (Homo sapiens, UniProt P48736). In words: Inhibition of PI3Kgamma (unknown origin) by ADP-gloassay. The essentials:
as §2

Assay [9] concerns the target Serine/threonine-protein kinase mTOR (Homo sapiens, UniProt P42345). Nature of the assay: Inhibition of mTOR (unknown origin) by ADP-gloassay.
For assay [10], the target named is T2, Phosphatidylinositol 4,5-bisphosphate 3-kinase catalytic subunit delta isoform (Homo sapiens). In words: Inhibition of PI3Kdelta in human Ramos cells assessed as reduction in Akt phosphorylation at Ser473 residues at 0.25 to 4 uM after 4 hrs by Western blot analysis. Type of assay: cell-based. The essentials:
(§3)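 Cells were treated with compound for 4 h, then stimulated or not with anti-human IgM F(ab')2. They were lysed in Tris-Cl pH 6.8/4% SDS/glycerol/β-mercaptoethanol buffer on ice and protein was quantified by BCA. Equal protein was run on 12% SDS-PAGE and transferred to PVDF. Blots were probed with specific primary antibodies overnight at 4 °C and HRP secondaries 1 h at 37 °C, with ECL detection.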

For assay [11] the target is unchanged. In words: Inhibition of PI3Kdelta in human Ramos cells assessed as reduction in mTOR phosphorylation at Ser2481 residues at 0.25 to 4 uM after 4 hrs by Western blot analysis. Type of assay: cell-based. In a few lines: as §3
Assay [12] has as its system Ramos. Nature of the assay: Induction of apoptosis in human Ramos cells assessed as early apoptotic cells at 5 uM after 48 hrs by Annexin-V-FITC/propidium iodide staining based flow cytometric analysis (reference value: 1.08%). The format is functional.
Assay [13] concerns Ramos. In words: Induction of apoptosis in human Ramos cells assessed as late apoptotic cells at 5 uM after 48 hrs by Annexin-V-FITC/propidium iodide staining based flow cytometric analysis (reference value: 0.98%). Type of assay: functional.
Assay [14] concerns Ramos. In words: Induction of apoptosis in human Ramos cells assessed as necrotic cells at 5 uM after 48 hrs by Annexin-V-FITC/propidium iodide staining based flow cytometric analysis (reference value: 1.11%). The format is functional. (In general: A flow cytometer gives signals particle by particle.)
For assay [15], the system named is Ramos. Nature of the assay: Induction of apoptosis in human Ramos cells assessed as viable cells at 5 uM after 48 hrs by Annexin-V-FITC/propidium iodide staining based flow cytometric analysis (reference value: 96.83%). Type of assay: functional. As to conditions: read-out: Activity.
Assay [16] concerns Ramos. In words: Cell cycle arrest in human Ramos cells assessed as accumulation at G0/G1 phase at 5 uM after 48 hrs by propidium iodide staining based flow cytometric analysis (reference value: 24.65%). The format is functional.
Assay [17] relates to Ramos. Nature of the assay: Cell cycle arrest in human Ramos cells assessed as accumulation at S phase at 5 uM after 48 hrs by propidium iodide staining based flow cytometric analysis (reference value: 71.08%). The format is functional.
The subject of assay [18] is Ramos. Nature of the assay: Cell cycle arrest in human Ramos cells assessed as accumulation at G2/M phase at 5 uM after 48 hrs by propidium iodide staining based flow cytometric analysis (reference value: 4.26%). Type of assay: functional.
In assay [19] the test system is Ramos. Nature of the assay: Cell cycle arrest in human Ramos cells assessed as accumulation at apoptotic phase at 5 uM after 48 hrs by propidium iodide staining based flow cytometric analysis (reference value: 5.03%). The format is functional.
The target in assay [20] is T1, Tyrosine-protein kinase BTK. As to conditions: at 200 nM.

Active and inactive are the calls of the source. The calls are words filed in the database; no cut-off is given here.

T1 sequence (Q06187 whole entry, canonical isoform): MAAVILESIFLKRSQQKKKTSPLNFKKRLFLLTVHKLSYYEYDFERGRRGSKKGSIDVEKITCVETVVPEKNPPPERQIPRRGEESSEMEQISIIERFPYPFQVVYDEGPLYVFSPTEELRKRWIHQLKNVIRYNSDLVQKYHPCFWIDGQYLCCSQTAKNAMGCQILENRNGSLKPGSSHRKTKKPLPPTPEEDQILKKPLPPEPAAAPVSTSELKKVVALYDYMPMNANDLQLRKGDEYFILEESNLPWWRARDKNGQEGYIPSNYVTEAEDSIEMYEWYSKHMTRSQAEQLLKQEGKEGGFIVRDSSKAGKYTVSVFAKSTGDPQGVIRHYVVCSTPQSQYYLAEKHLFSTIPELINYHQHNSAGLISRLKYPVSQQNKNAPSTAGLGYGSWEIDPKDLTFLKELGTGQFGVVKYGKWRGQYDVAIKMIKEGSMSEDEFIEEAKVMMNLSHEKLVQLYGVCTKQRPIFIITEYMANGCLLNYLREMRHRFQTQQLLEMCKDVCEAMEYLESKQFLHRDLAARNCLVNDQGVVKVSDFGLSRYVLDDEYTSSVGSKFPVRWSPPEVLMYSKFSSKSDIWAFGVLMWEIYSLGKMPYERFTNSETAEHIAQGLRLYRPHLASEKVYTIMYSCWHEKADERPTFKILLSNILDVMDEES
Sequence of Phosphatidylinositol 4,5-bisphosphate 3-kinase catalytic subunit gamma isoform (P48736 whole entry, canonical isoform): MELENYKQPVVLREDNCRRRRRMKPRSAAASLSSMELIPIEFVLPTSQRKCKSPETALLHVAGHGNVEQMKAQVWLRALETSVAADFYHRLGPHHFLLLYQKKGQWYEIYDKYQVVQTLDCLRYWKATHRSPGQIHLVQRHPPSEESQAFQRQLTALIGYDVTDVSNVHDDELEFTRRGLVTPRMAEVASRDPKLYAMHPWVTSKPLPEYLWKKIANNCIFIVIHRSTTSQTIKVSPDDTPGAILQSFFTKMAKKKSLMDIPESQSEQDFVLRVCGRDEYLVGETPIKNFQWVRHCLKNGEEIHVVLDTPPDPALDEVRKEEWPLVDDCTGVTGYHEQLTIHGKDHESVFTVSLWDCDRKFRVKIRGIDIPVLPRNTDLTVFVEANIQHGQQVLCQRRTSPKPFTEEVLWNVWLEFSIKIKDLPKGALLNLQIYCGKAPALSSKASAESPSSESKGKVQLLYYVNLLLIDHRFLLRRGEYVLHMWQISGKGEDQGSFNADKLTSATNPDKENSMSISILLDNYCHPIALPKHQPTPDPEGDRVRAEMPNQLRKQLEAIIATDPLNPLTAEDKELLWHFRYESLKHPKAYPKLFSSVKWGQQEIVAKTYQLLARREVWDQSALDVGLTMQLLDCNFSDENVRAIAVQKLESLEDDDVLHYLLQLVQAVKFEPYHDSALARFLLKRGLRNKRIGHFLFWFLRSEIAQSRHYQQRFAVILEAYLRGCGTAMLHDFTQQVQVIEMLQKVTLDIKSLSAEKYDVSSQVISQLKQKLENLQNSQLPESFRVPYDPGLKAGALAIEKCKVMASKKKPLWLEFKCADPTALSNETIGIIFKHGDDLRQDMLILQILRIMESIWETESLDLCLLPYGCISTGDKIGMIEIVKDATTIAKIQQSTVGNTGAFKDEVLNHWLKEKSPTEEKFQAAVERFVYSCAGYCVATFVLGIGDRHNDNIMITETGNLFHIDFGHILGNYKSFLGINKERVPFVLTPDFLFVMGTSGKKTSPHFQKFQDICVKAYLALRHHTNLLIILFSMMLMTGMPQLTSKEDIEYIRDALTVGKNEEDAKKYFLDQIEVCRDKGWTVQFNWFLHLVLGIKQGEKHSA
Sequence of Phosphatidylinositol 4,5-bisphosphate 3-kinase catalytic subunit alpha isoform (P42336 whole entry, canonical isoform): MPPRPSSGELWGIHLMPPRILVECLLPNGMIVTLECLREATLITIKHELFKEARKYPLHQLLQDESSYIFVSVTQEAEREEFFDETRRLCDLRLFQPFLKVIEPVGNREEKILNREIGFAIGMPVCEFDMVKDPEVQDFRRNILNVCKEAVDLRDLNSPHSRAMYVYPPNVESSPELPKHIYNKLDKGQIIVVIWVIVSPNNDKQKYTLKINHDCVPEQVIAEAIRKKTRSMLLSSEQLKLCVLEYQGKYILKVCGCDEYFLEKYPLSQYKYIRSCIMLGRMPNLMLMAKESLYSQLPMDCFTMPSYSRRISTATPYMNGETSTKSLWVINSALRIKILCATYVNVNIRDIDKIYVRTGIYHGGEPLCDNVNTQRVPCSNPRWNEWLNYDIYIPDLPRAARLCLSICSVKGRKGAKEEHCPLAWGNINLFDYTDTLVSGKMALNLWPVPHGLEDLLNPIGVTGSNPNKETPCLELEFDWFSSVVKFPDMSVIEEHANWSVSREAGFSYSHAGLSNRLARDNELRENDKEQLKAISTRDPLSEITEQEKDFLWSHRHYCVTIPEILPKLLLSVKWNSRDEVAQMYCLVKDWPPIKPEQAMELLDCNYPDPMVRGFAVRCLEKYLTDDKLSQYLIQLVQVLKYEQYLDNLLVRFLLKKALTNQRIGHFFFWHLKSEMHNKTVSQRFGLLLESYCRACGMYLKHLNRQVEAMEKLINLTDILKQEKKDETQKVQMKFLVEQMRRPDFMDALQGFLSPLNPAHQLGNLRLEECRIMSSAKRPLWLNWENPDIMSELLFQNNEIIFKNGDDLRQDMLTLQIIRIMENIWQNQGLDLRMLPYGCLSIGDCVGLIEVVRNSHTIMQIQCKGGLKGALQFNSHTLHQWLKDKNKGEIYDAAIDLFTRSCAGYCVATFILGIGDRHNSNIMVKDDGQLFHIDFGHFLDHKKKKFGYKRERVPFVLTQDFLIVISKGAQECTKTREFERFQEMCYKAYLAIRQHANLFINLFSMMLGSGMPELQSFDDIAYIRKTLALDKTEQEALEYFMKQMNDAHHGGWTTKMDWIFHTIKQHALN
Sequence of Phosphatidylinositol 4,5-bisphosphate 3-kinase catalytic subunit beta isoform (P42338 whole entry, canonical isoform): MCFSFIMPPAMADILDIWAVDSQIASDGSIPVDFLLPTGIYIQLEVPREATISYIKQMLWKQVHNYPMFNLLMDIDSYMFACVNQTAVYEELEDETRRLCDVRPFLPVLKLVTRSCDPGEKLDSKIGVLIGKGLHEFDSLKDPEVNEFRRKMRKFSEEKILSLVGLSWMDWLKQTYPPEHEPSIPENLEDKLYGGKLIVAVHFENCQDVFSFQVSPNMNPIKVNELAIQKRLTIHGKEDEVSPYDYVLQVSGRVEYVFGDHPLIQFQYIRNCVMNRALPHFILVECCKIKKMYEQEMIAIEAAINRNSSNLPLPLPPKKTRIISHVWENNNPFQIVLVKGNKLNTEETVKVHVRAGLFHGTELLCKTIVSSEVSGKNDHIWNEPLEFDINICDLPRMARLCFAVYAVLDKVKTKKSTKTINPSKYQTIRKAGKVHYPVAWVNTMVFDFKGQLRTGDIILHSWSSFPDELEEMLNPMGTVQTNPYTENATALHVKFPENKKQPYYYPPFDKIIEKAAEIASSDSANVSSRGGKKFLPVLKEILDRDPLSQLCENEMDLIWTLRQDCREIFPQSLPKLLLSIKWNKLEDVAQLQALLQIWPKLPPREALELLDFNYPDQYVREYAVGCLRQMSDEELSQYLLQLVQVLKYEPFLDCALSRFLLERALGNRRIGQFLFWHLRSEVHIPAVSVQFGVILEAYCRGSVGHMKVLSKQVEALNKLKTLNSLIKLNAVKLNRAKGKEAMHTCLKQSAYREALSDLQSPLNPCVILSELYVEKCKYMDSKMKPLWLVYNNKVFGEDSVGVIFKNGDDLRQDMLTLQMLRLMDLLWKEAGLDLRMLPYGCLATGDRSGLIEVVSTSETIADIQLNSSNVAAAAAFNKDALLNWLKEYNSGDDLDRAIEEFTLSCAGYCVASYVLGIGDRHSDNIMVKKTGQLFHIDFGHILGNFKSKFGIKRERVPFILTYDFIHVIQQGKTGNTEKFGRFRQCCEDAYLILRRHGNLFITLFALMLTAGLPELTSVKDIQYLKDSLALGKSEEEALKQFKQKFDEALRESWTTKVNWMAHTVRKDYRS

For `C=CC(=O)Nc1cccc(-n2c(=O)ccc3oc4ccc(-c5cccnc5)cc4c32)c1`, the 50% inhibitory concentration (IC50) – broadly, the point on the concentration scale where inhibition reaches its midpoint – in [1] came out at 74 nM; in assay [3], 170 nM; in [4], 2100 nM; in assay [5] it was 2650 nM; in assay [6], 855 nM; in assay [7], 2820 nM. Also, the figures for the 50% inhibitory concentration (IC50) in [8] and in [9] were 2180 nM and more than 10000 nM, respectively. Also, the inhibition – broadly, how much of the control response was suppressed – in assay [2] is 58.1%; in assay [20], 86.8%. Besides, the inhibition result in assay [10] and in assay [11] was “Active” throughout. The Activity in assay [12] is 37.62%; in assay [13], 52.16%; in assay [14], 0.67%; in assay [16], 60.8%; in assay [17], 34.56%; in [18], 4.64%. Moreover, in assay [19], the Activity is listed as 55.36%. Further, the viability at 5 µM in assay [15] came out at 9.55%.
